Fewer inactive variants are shown than the library holds.

167 variants from the RNAGym collection of RNA variant scans (doi:10.1126/science.aae0568) can be followed below.

B1: tRNA (parent)
chain: GUUCCGUUGGCGUAAUGGUAACGCGUCUCCCUCCUAAGGAGAAGACUGCGGGUUCGAGUCCCGUACGGAACG

The variants in the data set derive from B1. Description: yeast fitness relative to wild type (ratio to wild type); higher = fitter; tRNA-Arg(CCU), competitive growth, 37 C, YPD. The essentials:
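Genotype frequency changes were the basis for Darwinian fitness relative to wild type. The frequencies came from 100-nucleotide paired-end sequencing of gene amplicons from the start population and each end population of pooled yeast strains with tRNA-Arg(CCU) gene variants at the native locus. Competition ran in YPD at 37°C for 24 hours in six replicates, genotypes needed ≥ 100 starting reads, and estimates < 0.5 were set to 0.5.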
As for U13A U16A C31G C33U G38C G58C C66G, the yeast fitness was at most 0.5.
Then U13A U32C A69U, with 0.995; and U13C A14G C31U, with 0.824.
Then U13C C22U G38C, with at most 0.5.
In the case of U13C C30A G38A C55A A65C it was at most 0.5; in that of U13A C24A G51A C61A A69U, at most 0.5; in that of U13A G58C A69U, 1.04.
For U13A U32A C60G, the yeast fitness was at most 0.5.
Then U13A U35A A40U G41A A42C, with at most 0.5.
In the case of U13A C27G A42U A57C, the yeast fitness was at most 0.5.
In the case of U13A C27G A42U A69U it was 0.687; in that of U13C C30U A40G C55A G63C A65C, at most 0.5; in that of U13A C31A A42G G67A A69U, at most 0.5.
For U13A U28C C55A, the yeast fitness worked out at 0.595.
For U13C A14C C60U C62U U64A, the yeast fitness is at most 0.5.
In the case of U13C A20U it was 1.12; in that of U13A C22A C27U A42U, at most 0.5.
As for U13C C24G G38C, the yeast fitness came out at 0.592.
In the case of U13C A20C A43G it was 0.684; in that of U13A C27G A40G G41C A69U, 1.07.
Take U13A C33G C55A: the yeast fitness was at most 0.5.
Then U13A U28C G41A G44A, with at most 0.5.
In the case of U13A C30U G58C it was at most 0.5; in that of U13C A45C G50U, at most 0.5.
In the case of U13A C33G A36G C49A it was at most 0.5.
Regarding U13C C27U C55A A69U, the yeast fitness is at most 0.5.
Then U13C A36C C61A, with 0.651; and U13A C31G C46G A69U, with 0.624; and U13A C31G A42G, with 0.699.
Then U13A C60G G67A, with at most 0.5; and U13C A21G U35A C55U A65G, with at most 0.5.
Then U13A C22G G25C C27U C30G C55A A69U, with 0.572; and U13A C61U A65G, with 0.71; and U13A U19A C34U A42C A43U, with at most 0.5.
In the case of U13A G23A G67C, the yeast fitness turned out to be 0.535.
Then U13C A40G G63A G67A, with at most 0.5; and U13A C27G A45C, with 0.743.
Then U13A C30U G38C C49A, with at most 0.5; and U13A U28C G58C A69U, with 0.7; and U13A G23A A36C G38A A65G, with at most 0.5.
Turning to U13C A15C C46G, the yeast fitness was at most 0.5.
Then U13C C29A G51C, with 0.624; and U13A C24U C55A G58C, with at most 0.5.
In the case of U13C A21G C31G it was 0.754; in that of U13A U16A C24G C33G C62G, at most 0.5; in that of U13A C55U A70C, 0.571.
In the case of U13C C24G C60G it was at most 0.5; in that of U13A U26G C30G C49G, 0.501; in that of U13A C33U A42G G52C A65G, at most 0.5.
For U13C A37G G58A, the yeast fitness came to 0.647.
In the case of U13A C31G C33U A37C A65U it was at most 0.5.
With U13C A37U A42U C66A A69C, the yeast fitness is at most 0.5.
Consider U13A A69G, for which the yeast fitness came to 1.07.
In the case of U13A C27G U28A A65U A70U it was 0.543; in that of U13A C33G U54A U59A, at most 0.5.
In the case of U13C C22U G39C it was 0.512.
In the case of U13C A14G G56C it was at most 0.5.
Turning to U13A U32G A45G A70G, the yeast fitness was at most 0.5.
Consider U13C C24A, for which the yeast fitness stood at 0.69.
Then U13C C24U, with 1.01.
In the case of U13A C22G C31G it was 0.547; in that of U13C A36C, 0.643; in that of U13C A36G, 1.01.
In the case of U13C A43U C60G it was 0.546; in that of U13C C29G A45U C62U, at most 0.5; in that of U13C A20U C62U, 0.731.
With U13A C60U, the yeast fitness amounted to 0.699.
In the case of U13A G23C A70C it was 0.667; in that of U13A U54A, 0.622; in that of U13C C22U, 0.932.
With U13C A45G C61G, the yeast fitness is at most 0.5.
In the case of U13A C22G C24G A36U A40C it was 0.58; in that of U13C A43U A69C, 0.766; in that of U13A C22G C29G A40U U54C C61G, at most 0.5.
In the case of U13C A43G G52C it was at most 0.5; in that of U13A A45C G48A, 1.26; in that of U13A C33A A36U, 0.544.
Then U13C C27U A37C, with at most 0.5; and U13C A14C C34U G38C G51A A57C C66U, with at most 0.5.
As to U13C A20G A37G G58A, the yeast fitness is at most 0.5.
In the case of U13C C27G A37U C60A it was 0.727; in that of U13A A43U, 0.855.
Consider U13C A40U, for which the yeast fitness was determined as 1.03.
Then U13A U19A, with 0.828; and U13A C49G, with 1.01.
Then U13A C61G A70G, with 0.6; and U13A C30U U47A U59A C60U C62G, with at most 0.5.
Then U13C A43G A45U, with 0.587; and U13A G23C C24G A70G, with at most 0.5.
With U13A C22G U32C A42C G48C C55G, the yeast fitness is at most 0.5.
Then U13A C29U A42U, with 0.568; and U13C A36U G51C, with at most 0.5; and U13A U26G C29U, with at most 0.5.
In the case of U13C C22U A45U G48A C55A it was at most 0.5.
Regarding U13A U19C A20U C29G C33G A37G C49U, the yeast fitness is at most 0.5.
In the case of U13A C22A A65G it was 1.06; in that of U13A C30A, 1.11; in that of U13A U28C U64A, 0.718.
Then U13C A15G A43U, with 0.752; and U13C A57C, with 0.67.
In the case of U13A C22U G51A C62G G63C C66G A69U it was at most 0.5.
On to U13A C31A G44A A57G A65C A70U, for which the yeast fitness is at most 0.5.
In the case of U13C A40U A69U it was 0.793.
For U13C C29G A36G G41A G48C, the yeast fitness was at most 0.5.
Consider U13C C24U U53A C66U, for which the yeast fitness is at most 0.5.
Then U13A U28A C30G C46U G56C C61G, with at most 0.5.
As to U13A C46A, the yeast fitness is 0.979.
In the case of U13A G38C A69C it was 0.524; in that of U13A G25C A45G A57G, at most 0.5; in that of U13A C22U C46U, 1.06.
In the case of U13A C33A A36U G68C it was at most 0.5; in that of U13A U28C G56A, 0.805.
Then U13C A15G A65C, with 0.583.
As for U13A C29G G48C, the yeast fitness was at most 0.5.
In the case of U13A G23C C61A C62A it was 0.726.
In the case of U13C A42G G56U it was at most 0.5; in that of U13A C55U, 0.626; in that of U13A C24A, 0.624.
Take U13A C24U: the yeast fitness stood at 0.795.
Then U13A C22G C24A G39C A43C G44C U47C C61U, with at most 0.5; and U13A G56C A65C, with at most 0.5; and U13A U16A C49A C61U C62G, with at most 0.5.
In the case of U13C C27U A69U it was 0.648.
In the case of U13C A36U C62G A65G it was 0.671.
Turning to U13A G48C, the yeast fitness was found to be 1.1.
In the case of U13C A40U A57G it was 0.688.
In the case of U13A G23A it was 0.659; in that of U13A G23C, 0.57.
In the case of U13C C29A C33G U35C G51A it was 0.503; in that of U13A C27U G44C, 0.637; in that of U13C C29U G56C, at most 0.5.
For the variant U13A C24G G25A G39C A40C G51C, the yeast fitness amounted to 0.745.
Consider U13A G39C, for which the yeast fitness worked out at 0.779.
U13A G41A U64C A70G: the yeast fitness is at most 0.5.
Then U13C A45U A57G, with at most 0.5; and U13C C29G A36U G41C A45C C49U U54C C61U, with at most 0.5; and U13A G25A, with 1.01.
With U13A C34U, the yeast fitness was found to be 0.58.
In the case of U13C C30G it was 0.578.
Then U13C C30A, with 0.825.
In the case of U13C A36G A40C it was 0.61; in that of U13A U28C A69C, 0.76.
Take U13A A65U A69C: the yeast fitness was at most 0.5.
In the case of U13A G50U it was 0.838.
In the case of U13A G51C it was 0.58; in that of U13A C61A C62U C66U, at most 0.5.
In the case of U13A C66A it was 0.619.
With U13C A14U C46U G48A C55U G68U, the yeast fitness is at most 0.5.
Take U13C A70U: the yeast fitness was determined as 0.945.
Then U13C A70G, with 1.03.
In the case of U13A U32C U54G C62U it was at most 0.5; in that of U13C A14G C24G, at most 0.5.
Then U13A C29G A42C C62G, with at most 0.5.
As to U13C A42U U47C G51A A70C, the yeast fitness is at most 0.5.
In the case of U13C A20G C49U C66U A70C it was at most 0.5; in that of U13A U32C A40C G67A, at most 0.5.
As to U13A U53C U59A U64A A70C, the yeast fitness is at most 0.5.
Consider U13C C22U G38C A70U, for which the yeast fitness is at most 0.5.
Then U13A G39A A45G U54A, with at most 0.5.
Then U13A C61U A70U, with 0.708; and U13A C61U A70G, with 0.633; and U13A A45G G67U, with 0.629.
Regarding U13A U28C A45U, the yeast fitness is 0.702.
For U13A G18C C27U A40G G41A A45U, the yeast fitness is at most 0.5.
In the case of U13A U32A C62U G63A it was at most 0.5.
In the case of U13A U32A A37U G41A it was at most 0.5; in that of U13A U19G C49U, 0.625.
